Experimental data reported in ChEMBL document CHEMBL1165950, “Design and synthesis of new potent anticancer pyrazoles with high FLT3 kinase inhibitory selectivity” (Bioorg Med Chem, 2010).

Key:
Format in all cases: functional
NCI-H226 [1] = experiment: Cytotoxicity against human NCI-H226 cells assessed as cell growth at 1 uM after 48 hrs by sulforhodamine B assay; settings: NCI-H226, 48 h, read-out: Activity
786-0 = experiment: Cytotoxicity against human 786-0 cells assessed as cell growth at 10 uM after 48 hrs by sulforhodamine B assay; settings: 786-0, 48 h, read-out: Activity
SR [2] = experiment: Cytotoxicity against human SR cells assessed as cell growth at 100 nM after 48 hrs by sulforhodamine B assay; settings: read-out: Activity
UO-31 = experiment: Cytotoxicity against human UO31 cells assessed as cell growth at 10 uM after 48 hrs by sulforhodamine B assay; settings: UO-31, 48 h, read-out: Activity
CAKI-1 = experiment: Cytotoxicity against human Caki1 cells assessed as cell growth at 1 uM after 48 hrs by sulforhodamine B assay; settings: CAKI-1, 48 h, read-out: Activity
MCF7 [3] = experiment: Cytotoxicity against human MCF7 cells assessed as cell growth at 100 nM after 48 hrs by sulforhodamine B assay; settings: MCF7, 48 h, read-out: Activity
U-251 = experiment: Cytotoxicity against human U251 cells assessed as cell growth at 10 uM; settings: read-out: Activity
How it was run: (§1)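 NCI-60 screen: cells grown in RPMI 1640 with 5% FBS and 2 mM L-glutamine, plated at 5000–40,000 cells/well according to doubling time, and preincubated 24 h at 37 °C, 5% CO2. The single 10 µM dose (DMSO stock) was added, then incubated 48 h. Cells were TCA-fixed and stained with 0.4% SRB, read at 515 nm, and growth % calculated against time-zero and control plates.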

HOP-92 = experiment: Cytotoxicity against human HOP92 cells assessed as cell growth at 10 uM; settings: read-out: Activity
How it was run: (§2)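 Single-dose NCI-60 screen at 10 µM. Cells were grown in RPMI 1640 with 5% FBS and 2 mM L-glutamine, then treated for 48 h at 37 °C. Protein was measured by SRB staining with absorbance at 515 nm. Percentage growth was recorded, and inhibition percentage was calculated as 100 minus growth percentage.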

[4] = Cytotoxicity against human […] cells assessed as cell growth at 10 uM after 48 hrs by sulforhodamine B assay; settings: read-out: Activity
MCF7 [5] = experiment: Growth inhibition of human MCF7 cells after 48 hrs by sulforhodamine B assay; settings: MCF7, 48 h
How it was run: (§3)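 NCI 60-cell screen, five-dose mode. Cells grown in RPMI 1640 with 5% FBS and 2 mM L-glutamine and plated at 5000-40,000 cells/well according to doubling time. After 24 h preincubation, a Tz plate was TCA-fixed. Five concentrations (10-fold or 1/2 log dilutions) were applied for 48 h at 37 °C. SRB staining read at 515 nm. IC50 taken from [(Ti-Tz)/(C-Tz)]×100 = 50.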

MDA-MB-435 = experiment: Cytotoxicity against human MDA-MB-435 cells assessed as cell growth at 0.01 uM after 48 hrs by sulforhodamine B assay; settings: MDA-MB-435, 48 h, read-out: Activity
ACHN = experiment: Cytotoxicity against human ACHN cells assessed as cell growth at 0.01 uM after 48 hrs by sulforhodamine B assay; settings: read-out: Activity
SK-MEL-28 [6] = experiment: Cytotoxicity against human SK-MEL-28 cells assessed as cell growth at 0.001 uM after 48 hrs by sulforhodamine B assay; settings: SK-MEL-28, 48 h, read-out: Activity
SR [7] = experiment: Cytotoxicity against human SR cells assessed as cell growth at 0.01 uM after 48 hrs by sulforhodamine B assay; settings: read-out: Activity
NCI-H460 = experiment: Cytotoxicity against human NCI-H460 cells assessed as cell growth at 1 uM after 48 hrs by sulforhodamine B assay; settings: NCI-H460, 48 h, read-out: Activity
NCI-H226 [8] = experiment: Growth inhibition of human NCI-H226 cells after 48 hrs by sulforhodamine B assay; settings: NCI-H226, 48 h; for CC50: read-out: LC50 (the source's name); how it was run: as §3
[9] = Cytotoxicity against human […] cells assessed as cell growth at 10 uM; settings: read-out: Activity; how it was run: as §1
KM12 = experiment: Cytotoxicity against human KM12 cells assessed as cell growth at 10 uM; settings: read-out: Activity; how it was run: as §1
SR [10] = experiment: Cytotoxicity against human SR cells assessed as cell growth at 0.001 uM after 48 hrs by sulforhodamine B assay; settings: read-out: Activity
HCC 2998 [11] = experiment: Growth inhibition of human HCC2998 cells after 48 hrs by sulforhodamine B assay; settings: HCC 2998, 48 h; for CC50: read-out: LC50 (the source's name); how it was run: as §3
NCI-H226 [12] = experiment: Cytotoxicity against human NCI-H226 cells assessed as cell growth at 0.01 uM after 48 hrs by sulforhodamine B assay; settings: NCI-H226, 48 h, read-out: Activity
HCC 2998 [13] = experiment: Cytotoxicity against human HCC2998 cells assessed as cell growth at 1 uM after 48 hrs by sulforhodamine B assay; settings: HCC 2998, 48 h, read-out: Activity
DU-145 = experiment: Cytotoxicity against human DU145 cells assessed as cell growth at 0.01 uM after 48 hrs by sulforhodamine B assay; settings: DU-145, 48 h, read-out: Activity
RXF 393 [14] = experiment: Cytotoxicity against human RXF393 cells assessed as cell growth at 0.001 uM after 48 hrs by sulforhodamine B assay; settings: RXF 393, 48 h, read-out: Activity
SK-MEL-28 [15] = experiment: Cytotoxicity against human SK-MEL-28 cells assessed as cell growth at 1 uM after 48 hrs by sulforhodamine B assay; settings: SK-MEL-28, 48 h, read-out: Activity
RXF 393 [16] = experiment: Cytotoxicity against human RXF393 cells assessed as cell growth at 1 uM after 48 hrs by sulforhodamine B assay; settings: RXF 393, 48 h, read-out: Activity
HCC 2998 [17] = experiment: Cytotoxicity against human HCC2998 cells assessed as cell growth at 100 nM after 48 hrs by sulforhodamine B assay; settings: HCC 2998, 48 h, read-out: Activity
HCT-116 = experiment: Cytotoxicity against human HCT116 cells assessed as cell growth at 100 nM after 48 hrs by sulforhodamine B assay; settings: HCT-116, 48 h, read-out: Activity
TK-10 = experiment: Growth inhibition of human TK10 cells after 48 hrs by sulforhodamine B assay; settings: TK-10, 48 h; for CC50: read-out: LC50 (the source's name); how it was run: as §3
MCF7 [18] = experiment: Cytotoxicity against human MCF7 cells assessed as cell growth at 1 uM after 48 hrs by sulforhodamine B assay; settings: MCF7, 48 h, read-out: Activity
RXF 393 [19] = experiment: Cytotoxicity against human RXF393 cells assessed as cell growth at 10 uM after 48 hrs by sulforhodamine B assay; settings: RXF 393, 48 h, read-out: Activity
SK-MEL-28 [20] = experiment: Cytotoxicity against human SK-MEL-28 cells assessed as cell growth at 100 nM after 48 hrs by sulforhodamine B assay; settings: SK-MEL-28, 48 h, read-out: Activity
CCRF-CEM = experiment: Cytotoxicity against human CCRF-CEM cells assessed as cell growth at 10 uM; settings: read-out: Activity; how it was run: as §2
MCF7 [21] = experiment: Cytotoxicity against human MCF7 cells assessed as cell growth at 0.001 uM after 48 hrs by sulforhodamine B assay; settings: MCF7, 48 h, read-out: Activity
HCC 2998 [22] = experiment: Cytotoxicity against human HCC2998 cells assessed as cell growth at 10 uM after 48 hrs by sulforhodamine B assay; settings: HCC 2998, 48 h, read-out: Activity
NCI-H226 [23] = experiment: Cytotoxicity against human NCI-H226 cells assessed as cell growth at 10 uM after 48 hrs by sulforhodamine B assay; settings: NCI-H226, 48 h, read-out: Activity

COc1cc(C)cc(-c2c(-c3ccnc(-c4ccc(C(C)=O)cc4)c3)cnn2CC#N)c1
growth at 1 µM (NCI-H226 [1]): 34% | growth at 10 µM (786-0): 20% | growth at 0.1 µM (SR [2]): 77% | growth at 10 µM (UO-31): 15% | growth at 1 µM (CAKI-1): 29% | growth at 0.1 µM (MCF7 [3]): 86% | growth at 10 µM (U-251): 84.7% | growth at 10 µM (HOP-92): 23.5% | growth at 10 µM [4]: -1% | GI50 (MCF7 [5]): 3.25 µM | LC50 (MCF7 [5]): > 100 µM | TGI (MCF7 [5]): > 100 µM | growth at 0.01 µM (MDA-MB-435): 91% | growth at 0.01 µM (ACHN): 96% | growth at 0.001 µM (SK-MEL-28 [6]): 90% | growth at 0.01 µM (SR [7]): 95% | growth at 1 µM (NCI-H460): -9% | GI50 (NCI-H226 [8]): 5.47 µM | TGI (NCI-H226 [8]): > 100 µM | CC50 (NCI-H226 [8]): > 100 µM | growth at 10 µM [9]: 67.6% | growth at 10 µM (KM12): 80.2% | growth at 0.001 µM (SR [10]): 96% | GI50 (HCC 2998 [11]): 3.41 µM | TGI (HCC 2998 [11]): > 100 µM | CC50 (HCC 2998 [11]): > 100 µM | growth at 0.01 µM (NCI-H226 [12]): 93% | growth at 1 µM (HCC 2998 [13]): 2% | growth at 0.01 µM (DU-145): 100% | growth at 0.001 µM (RXF 393 [14]): 86% | growth at 1 µM (SK-MEL-28 [15]): 44% | growth at 1 µM (RXF 393 [16]): -27% | growth at 0.1 µM (HCC 2998 [17]): 104% | growth at 0.1 µM (HCT-116): 73% | TGI (TK-10): > 100 µM | CC50 (TK-10): > 100 µM | growth at 1 µM (MCF7 [18]): 16% | growth at 10 µM (RXF 393 [19]): -27% | growth at 0.1 µM (SK-MEL-28 [20]): 95% | growth at 10 µM (CCRF-CEM): 53.7% | growth at 0.001 µM (MCF7 [21]): 96% | growth at 10 µM (HCC 2998 [22]): 5% | growth at 10 µM (NCI-H226 [23]): 35%

Cc1cc(O)cc(-c2nn(CC#N)cc2-c2ccnc(-c3ccc(Oc4ccccc4)cc3)c2)c1
growth at 1 µM (NCI-H226 [1]): 6% | growth at 10 µM (786-0): -93% | growth at 0.1 µM (SR [2]): 96% | growth at 10 µM (UO-31): -81% | growth at 1 µM (CAKI-1): -24% | growth at 0.1 µM (MCF7 [3]): 95% | growth at 10 µM (U-251): 47.5% | growth at 10 µM [4]: -14% | GI50 (MCF7 [5]): 2.23 µM | LC50 (MCF7 [5]): 21.9 µM | TGI (MCF7 [5]): 5.48 µM | growth at 0.01 µM (MDA-MB-435): 95% | growth at 0.01 µM (ACHN): 95% | growth at 0.001 µM (SK-MEL-28 [6]): 91% | growth at 0.01 µM (SR [7]): 95% | growth at 1 µM (NCI-H460): -79% | GI50 (NCI-H226 [8]): 3.22 µM | TGI (NCI-H226 [8]): 12.2 µM | CC50 (NCI-H226 [8]): 64.5 µM | growth at 10 µM (KM12): 39.9% | growth at 0.001 µM (SR [10]): 94% | GI50 (HCC 2998 [11]): 1.91 µM | TGI (HCC 2998 [11]): 3.39 µM | CC50 (HCC 2998 [11]): 6.02 µM | growth at 0.01 µM (NCI-H226 [12]): 89% | growth at 1 µM (HCC 2998 [13]): -94% | growth at 0.01 µM (DU-145): 96% | growth at 0.001 µM (RXF 393 [14]): 88% | growth at 1 µM (SK-MEL-28 [15]): 30% | growth at 1 µM (RXF 393 [16]): -58% | growth at 0.1 µM (HCC 2998 [17]): 107% | growth at 0.1 µM (HCT-116): 86% | GI50 (TK-10): 4.25 µM | TGI (TK-10): 15.1 µM | CC50 (TK-10): 43.6 µM | growth at 1 µM (MCF7 [18]): -34% | growth at 10 µM (RXF 393 [19]): -87% | growth at 0.1 µM (SK-MEL-28 [20]): 95% | growth at 0.001 µM (MCF7 [21]): 92% | growth at 10 µM (HCC 2998 [22]): -95% | growth at 10 µM (NCI-H226 [23]): -63%
